Data set [1] can be described thus: Terminal elimination half life in woodchuck hepatitis virus-negative woodchucks at 33.3 mg/kg, iv administered as single dose followed by dose of 33.3 mg/kg, po after 4 weeks washout period. The data set is classed as ADME, organism-based. The conditions noted are these: marmota monax, in vivo, read-out: beta t1/2 (converted). In outline:
(§1)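 Three WHV-negative adult woodchucks got a 33.3 mg/kg iv bolus, with one saline control. After a 4-week washout the same three got 33.3 mg/kg orally. Blood was drawn predose and at 0.25–24 h. Serum APD and DXG were measured by HPLC-UV (LOQ 0.2 µM) and analysed noncompartmentally. AUC0-∞ used the trapezoidal rule, extrapolated by Clast/λz.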

A short description of data set [2]: AUC (0 to infinity) in woodchuck hepatitis virus-negative woodchucks at 33.3 mg/kg, iv administered as single dose followed by dose of 33.3 mg/kg, po after 4 weeks washout period. In kind it is ADME, organism-based. The conditions noted are these: marmota monax, plasma. In a few lines: as §1
Data set [3] can be described thus: AUC (0 to infinity) in woodchuck hepatitis virus-negative woodchucks at 33.3 mg/kg, iv administered as single dose. The arrangement: time infinity, dose 33.3 mg/kg, route intravenous. The following applies: marmota monax, plasma. The data set is classed as ADME, organism-based. In outline: as §1
Data set [4] in a line: Cmax in woodchuck hepatitis virus-negative woodchucks at 33.3 mg/kg, iv administered as single dose. The arrangement: dose 33.3 mg/kg, route intravenous. The data set is classed as ADME, organism-based. The conditions noted are these: marmota monax, in vivo. In outline:
as §1

Data set [5] has as its system Woodchuck hepatitis virus. Kind of data set: Antiviral activity against woodchuck hepatitis virus chronically infected in woodchucks M7236 assessed as reduction in anti-WHs antibody levels at 30 mg/kg/day, po after 4 weeks. In kind it is functional, organism-based.
Data set [6] relates to Woodchuck hepatitis virus. As to the kind of experiment: Antiviral activity against woodchuck hepatitis virus chronically infected woodchucks assessed as reduction of serum viral DNA at 1 mg/kg/day, po after 4 weeks. In kind it is functional, organism-based. In a few lines: (§2)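 Chronic WHV carriers were stratified into groups of five. They were dosed orally once daily for 4 weeks at 1, 3, 10 or 30 mg/kg/day, or given liquid-diet placebo; drug was dissolved in saline and suspended in diet by syringe. Serum WHV DNA was measured weekly by triplicate dot blot (sensitivity 1.0 x 107 WHVge/ml) or triplicate real-time PCR (1.0 x 103 WHVge/ml) against pWHV8 standards. Log values were compared with pretreatment and placebo by repeated-measures ANOVA with Holm-Sidak tests.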

The nature of data set [7]: Cmax in woodchuck hepatitis virus-negative woodchucks at 33.3 mg/kg, iv administered as single dose followed by dose of 33.3 mg/kg, po after 4 weeks washout period. The data set is classed as ADME, organism-based. The following applies: marmota monax, in vivo. In outline: as §1
Data set [8] concerns Woodchuck hepatitis virus. As to the kind of experiment: Antiviral activity against woodchuck hepatitis virus chronically infected woodchucks assessed as log reduction of serum viral DNA at 3 mg/kg/day, po after 4 weeks. In kind it is functional. In outline: (§3)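 Chronic WHV-carrier adult woodchucks were stratified into groups of five and dosed orally once daily for 4 weeks (saline solution in liquid diet; diet-alone placebo). Serum WHV DNA was measured weekly by dot blot (sensitivity 1.0 x 10^7 WHVge/ml) or by triplicate real-time PCR (sensitivity 1.0 x 10^3 WHVge/ml) against pWHV8 standards. Log values were compared with week 0 and placebo by repeated-measures ANOVA with Holm-Sidak.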

A short description of data set [9]: Terminal elimination half life in orally dosed monkey. The data set is classed as ADME, organism-based, Macaca mulatta. The conditions noted are these: rhesus monkey, in vivo, po; read-out: beta t1/2 (converted).
Data set [10] concerns Marmota monax. Kind of data set: Toxicity in woodchuck hepatitis virus chronically infected woodchuck assessed as serum sorbitol dehydrogenase level at 30 mg/kg/day, po after 4 weeks. In kind it is organism-based. The arrangement: route oral. The following applies: in vivo, 672 h. In a few lines:
(§4)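 Serum ALT and SDH were measured as hepatocellular injury markers in chronic WHV carriers dosed orally once daily for 4 weeks. Blood was drawn under ketamine (50 mg/kg) and xylazine (5 mg/kg) im anaesthesia before treatment and weekly during treatment.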

A further data set relates to Rhesus monkey. As to the kind of experiment: AUC in po dosed rhesus monkey assessed as serum 9-(beta-D-1,3-dioxolan-4-yl)guanine level. The following applies: in vivo. The data set is classed as ADME, organism-based, Macaca mulatta, Plasma.
Data set [11] can be described thus: Terminal elimination half life in woodchuck hepatitis virus-negative woodchucks at 33.3 mg/kg, iv administered as single dose. In kind it is ADME, organism-based. Also on record: dose 33.3 mg/kg, route intravenous. The conditions noted are these: marmota monax, in vivo, read-out: beta t1/2 (converted). In outline: as §1
Data set [12] can be described thus: Terminal elimination half life in orally dosed mouse. The data set is classed as ADME, organism-based. The conditions noted are these: in vivo, po, read-out: beta t1/2 (converted).
Data set [13] relates to Marmota monax. As to the kind of experiment: Toxicity in woodchuck hepatitis virus chronically infected woodchuck assessed as serum alanine aminotransferase level at 30 mg/kg/day, po after 4 weeks. In kind it is organism-based. The arrangement: route oral. The following applies: in vivo, 672 h. In a few lines:
as §4

The subject of data set [14] is Woodchuck hepatitis virus. As to the kind of experiment: Antiviral activity against woodchuck hepatitis virus chronically infected woodchucks assessed as reduction of viral DNA replicative intermediates at 10 mg/kg/day, po after 4 weeks. In kind it is functional, organism-based. In outline: (§5)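 Liver biopsies were taken by ultrasound-guided needle under ketamine/xylazine anaesthesia. Timing was 1 week before and at the end of 4 weeks of once-daily oral dosing (1–30 mg/kg/day or placebo diet; five woodchucks per group). Samples were snap-frozen and stored at –70°C. Hepatic WHV DNA replicative intermediates were quantified by Southern blot hybridization and compared with placebo.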

The test system of data set [15] is Woodchuck hepatitis virus. As to the kind of experiment: Antiviral activity against woodchuck hepatitis virus chronically infected woodchucks assessed as log reduction of serum viral DNA at 30 mg/kg/day, po after 4 weeks. In kind it is functional. In a few lines: as §3
Data set [16] has as its system Marmota monax. As to the kind of experiment: Toxicity in woodchuck hepatitis virus chronically infected woodchucks assessed as change in body weight administered once daily for 4 weeks. In kind it is organism-based. The conditions noted are these: in vivo, 672 h.
The test system of data set [17] is Woodchuck hepatitis virus. As to the kind of experiment: Antiviral activity against woodchuck hepatitis virus chronically infected woodchucks assessed as log reduction of viral DNA replicative intermediates at 30 mg/kg/day, po after 4 weeks relative to control. In kind it is functional, organism-based. In outline:
as §5

Data set [18] relates to Woodchuck hepatitis virus. As to the kind of experiment: Antiviral activity against woodchuck hepatitis virus chronically infected in woodchucks assessed as reduction in anti-WHV core antigen antibody levels at 30 mg/kg/day, po after 4 weeks. The data set is classed as functional, organism-based.
Data set [19] concerns Woodchuck hepatitis virus. Kind of data set: Antiviral activity against woodchuck hepatitis virus chronically infected orally dosed woodchucks assessed as reduction in serum viremia administered once daily for 4 weeks. In kind it is functional, organism-based. In a few lines: as §2
Data set [20] concerns Woodchuck hepatitis virus. Kind of data set: Antiviral activity against woodchuck hepatitis virus chronically infected woodchucks assessed as log reduction of serum viral DNA at 10 mg/kg/day, po after 4 weeks. In kind it is functional. In outline: as §3
Data set [21] deals with Woodchuck hepatitis virus. Kind of data set: Antiviral activity against woodchuck hepatitis virus chronically infected in woodchucks assessed as reduction in viral surface antigen level in blood at 30 mg/kg/day, po after 4 weeks. The data set is classed as functional. In a few lines:
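Adult woodchucks chronically infected with WHV, in groups of five, got the drug dissolved in isotonic saline and suspended in a semisynthetic liquid diet, by oral dose syringe once daily for 4 weeks. Placebo was diet alone. Serum WHsAg was measured by WHV-specific enzyme immunoassay (optical density units) before, during and after treatment up to week 16.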

The test system of data set [22] is Woodchuck hepatitis virus. Kind of data set: Antiviral activity against woodchuck hepatitis virus chronically infected woodchucks assessed as reduction of viral DNA replicative intermediates at 3 mg/kg/day, po after 4 weeks. The data set is classed as functional, organism-based. In outline: as §5
The subject of data set [23] is Woodchuck hepatitis virus. As to the kind of experiment: Antiviral activity against woodchuck hepatitis virus chronically infected woodchucks assessed as reduction of viral DNA replicative intermediates at 1 mg/kg/day, po after 4 weeks. In kind it is functional, organism-based. In outline:
as §5

Data set [24] has as its system Woodchuck hepatitis virus. Kind of data set: Antiviral activity against woodchuck hepatitis virus chronically infected in woodchucks M7250 assessed as reduction in anti-WHs antibody levels at 30 mg/kg/day, po after 4 weeks. In kind it is functional, organism-based.
For data set [25], the system named is Woodchuck hepatitis virus. As to the kind of experiment: Antiviral activity against woodchuck hepatitis virus infected woodchucks assessed as log reduction of serum viral DNA per ml of serum after 4 weeks. In kind it is functional.
The subject of data set [26] is Duck hepatitis B virus. Kind of data set: Antiviral activity against Duck hepatitis B virus chronically infected ducklings assessed as log reduction of serum viral DNA copies per ml of serum at 20 mg/kg, ip after 10 days. The following applies: route intraperitoneal.
Data set [27] relates to Duck hepatitis B virus. As to the kind of experiment: Antiviral activity against Duck hepatitis B virus experimentally infected ducklings assessed as log reduction of serum viral DNA copies per ml of serum at 40 mg/kg, ip after 10 days. The following applies: route intraperitoneal.
Data set [28] concerns Duck hepatitis B virus. Kind of data set: Antiviral activity against Duck hepatitis B virus infected ip dosed ducklings assessed as log reduction of serum viral DNA copies per ml of serum after 10 days.

Experimental findings from ChEMBL document CHEMBL1154402, “Antiviral effect of orally administered (-)-beta-D-2-aminopurine dioxolane in woodchucks with chronic woodchuck hepatitis virus infection” (Antimicrob Agents Chemother, 2007) are described below.

Calls of active or inactive are those of the source. No cut-off for these calls is given here.

Broadly, the AUC(0-inf) is the area under the concentration-time curve extrapolated to infinity. What is called Cmax is the peak of the concentration-time curve. `Nc1ncc2ncn([C@H]3CO[C@@H](CO)O3)c2n1`: the half-life in data set [1] is 3 h; in [9], 0.5 h; in [11], 1.7 h; in [12], 0.3 h. Besides, the values for the total exposure AUC(0-inf) in data set [2] and in data set [3] were 49.4 µM·h and 203 µM·h, respectively. The values for the Cmax in [4] and in data set [7] were 112 µM and 16.8 µM, respectively. In addition, the outcome in [5], in [6], in data set [14], in [18], in [22] and in [23] was inactive. In data set [24], the result was inactive. Further, the Activity was 0.4 in data set [8]; 211.5 IU/L in the data set with Marmota monax [10]; 9.5 IU/L in the data set on Marmota monax [13]; 1.9 in data set [15]; “Non-toxic” with Marmota monax [16]; “Dose-dependent effect” in data set [19]. Moreover, the Activity in data set [20] stood at 0.7. For the same compound, the “%AUC” value in the data set with Rhesus monkey was determined as 75%. Also, the outcome in [17] was Active. In data set [21], the “fold change (FC)” value is recorded as 1.4.
For `Nc1nc(=O)n([C@@H]2CS[C@H](CO)O2)cc1F` [EMTRICITABINE], the Activity in data set [25] stood at 4.9.
For `Nc1nc(N)c2ncn([C@H]3CO[C@@H](CO)O3)c2n1` [AMDOXOVIR], the Activity is 0.3 in the data set on Duck hepatitis B virus [26], 0.9 in the data set with Duck hepatitis B virus [27] and “Dose-dependent effect” in the data set with Duck hepatitis B virus [28].
As for `C=C1[C@H](CO)[C@@H](O)C[C@@H]1n1cnc2c(=O)[nH]c(N)nc21.O` [ENTECAVIR], the Activity in [25] is reported as 7.
The same measure, in the same setting: in the case of `Nc1ccn([C@@H]2CS[C@H](CO)O2)c(=O)n1` [LAMIVUDINE] it was 2.5; in that of `Cc1cn([C@@H]2C[C@@H](O)[C@H](CO)O2)c(=O)[nH]c1=O` [TELBIVUDINE], 7.
For `CC(C)OC(=O)OCOP(=O)(CO[C@H](C)Cn1cnc2c(N)ncnc21)OCOC(=O)OC(C)C.O=C(O)/C=C/C(=O)O` [TENOFOVIR DISOPROXIL FUMARATE], the Activity in data set [25] came to 1.5.
